We go through 20 compounds from PubChem BioAssay.

This is one part of the list. Results filed as inconclusive are left out. A number with no mark means an inactive call. The source made the active and inactive calls.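 The calls were made as follows, unless noted: active = thallium entry rate above the same plate's blocked-transporter control wells by more than 3 SD; inconclusive = the two repeat wells disagree; inactive = the rest.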

The target of experiment [1] is Solute carrier family 12 member 5 (Homo sapiens) (UniProt Q9H2X9). In words: retest of KCC2 transport modulators without sodium – cell-based, HEK293 KCC2, thallium flux, secondary assay, confirmation (AID 1713;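 active = thallium flux slope above the same plate's solvent-only control mean plus 3 SD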). The settings on record: FluoZin2 fluorescence, at 10 µM, hits give high values. Summed up:
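System: HEK cells expressing human KCC2 cotransporter; Buffer or medium: Na-free NMDG-Cl buffer; Also added: thallium sulfate stimulus buffer at pH 7.3; Dosing: 10 µM single dose, 0.1% DMSO; Timing: 48 min dye loading; Measured by: kinetic FluoZin2 fluorescence at 1 Hz, ex 480/em 540 nm; Read-out: baseline-normalized fluorescence slope, 10–20 s post-Tl+.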

The nature of experiment [2]: PubChem AID 1714.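 Also: raw slope of fluorescence over initial fluorescence between 10 and 20 s after thallium.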 The settings on record: HEK293-KCC2 + bumetanide/ouabain, thallium flux FluoZin2; at 10 µM; hits give high values. Summed up: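 Assay system: HEK cells expressing the K-Cl cotransporter KCC2; buffer or medium: HBSS-HEPES plus ouabain 0.2 mM, bumetanide 2 mM; reagent: thallium stimulus; compound dosing: 10 µM single dose; timing: 48 min dye loading; signal: FluoZin2-AM (0.5 µM) fluorescence, 480 nm ex/540 nm em, 1 Hz kinetic imaging; replication: duplicates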

In experiment [3] the target is Solute carrier family 12 member 5 (Homo sapiens) (UniProt Q9H2X9). In words: retest of KCC2 transport modulation, ouabain-free – cell-based, HEK293 KCC2, thallium flux, FluoZin2, secondary assay 2, confirmation (AID 1715;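 active = thallium flux slope more than 3 SD above or below the plate's solvent-only control mean, mostly below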;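 also: raw slope with 0.1% DMSO as baseline and bumetanide as block control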). The settings on record: HEK293-KCC2, thallium flux FluoZin2 fluorescence; at 10 µM; actives lie on both sides; F/F0 rise rate, 10–20 s post-thallium.

Experiment [4] is described as follows: compound effects on native HEK Tl+ uptake – HEK cells, counterscreen 1, counter-screen for KCC2 modulator project, confirmation (AID 1716;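 active = thallium flux rate significantly above the same plate's solvent-only control wells, beyond their mean plus 3 SD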). The settings on record: HEK293 parental cells, thallium flux FluoZin2, ouabain; at 10 µM; baseline-ratio fluorescence slope, 10–20 s after thallium. (In general: The purpose of a counterscreen is to sort out artefacts and off-target activity.)

Experiment [5] deals with Solute carrier family 12 member 5 (Homo sapiens) (UniProt Q9H2X9). In words: modulation of KCC2 thallium flux in HEK cells – cell-based, ouabain, retest, confirmation (AID 1717;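 active = thallium flux slope beyond 3 SD from same-plate DMSO control mean in most replicates, usually higher, sometimes lower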;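 also: slope of initial-normalized fluorescence between seconds 10 and 20 after thallium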). To be noted: HEK293-KCC2, thallium flux FluoZin2 fluorescence, at 10 µM, bidirectional: low = inhibitor, high = activator.
Experiment [6] is described as follows: native HEK Tl+ uptake effects, second counter-screen – HEK cells, counterscreen 2, counter-screen for KCC2 modulator project, confirmation (AID 1718;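 active = thallium flux slope above the same plate's solvent-control mean plus 3 SD in both duplicate wells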;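 also: run without ouabain in cells lacking the KCC2 cotransporter; slope of fluorescence scaled to its starting value between 10 and 20 s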). The settings on record: HEK293 parental, thallium flux FluoZin-2 fluorescence slope; at 10 µM. Summed up:
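Test system: parental HEK cells / Reagent: thallium sulfate stimulus, 12 mM in buffer, pH 7.3 / Compound: single 10 µM final compound dose, 0.1% DMSO / Timing: overnight cell culture at 37 °C, 48 min dye loading, compound before thallium / Detection: FluoZin-2 fluorescence kinetics / Read-out: rate of F/F0 rise, 10–20 s after thallium addition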

Sequence of Solute carrier family 12 member 5 (Homo sapiens) (Q9H2X9 whole entry, looked up): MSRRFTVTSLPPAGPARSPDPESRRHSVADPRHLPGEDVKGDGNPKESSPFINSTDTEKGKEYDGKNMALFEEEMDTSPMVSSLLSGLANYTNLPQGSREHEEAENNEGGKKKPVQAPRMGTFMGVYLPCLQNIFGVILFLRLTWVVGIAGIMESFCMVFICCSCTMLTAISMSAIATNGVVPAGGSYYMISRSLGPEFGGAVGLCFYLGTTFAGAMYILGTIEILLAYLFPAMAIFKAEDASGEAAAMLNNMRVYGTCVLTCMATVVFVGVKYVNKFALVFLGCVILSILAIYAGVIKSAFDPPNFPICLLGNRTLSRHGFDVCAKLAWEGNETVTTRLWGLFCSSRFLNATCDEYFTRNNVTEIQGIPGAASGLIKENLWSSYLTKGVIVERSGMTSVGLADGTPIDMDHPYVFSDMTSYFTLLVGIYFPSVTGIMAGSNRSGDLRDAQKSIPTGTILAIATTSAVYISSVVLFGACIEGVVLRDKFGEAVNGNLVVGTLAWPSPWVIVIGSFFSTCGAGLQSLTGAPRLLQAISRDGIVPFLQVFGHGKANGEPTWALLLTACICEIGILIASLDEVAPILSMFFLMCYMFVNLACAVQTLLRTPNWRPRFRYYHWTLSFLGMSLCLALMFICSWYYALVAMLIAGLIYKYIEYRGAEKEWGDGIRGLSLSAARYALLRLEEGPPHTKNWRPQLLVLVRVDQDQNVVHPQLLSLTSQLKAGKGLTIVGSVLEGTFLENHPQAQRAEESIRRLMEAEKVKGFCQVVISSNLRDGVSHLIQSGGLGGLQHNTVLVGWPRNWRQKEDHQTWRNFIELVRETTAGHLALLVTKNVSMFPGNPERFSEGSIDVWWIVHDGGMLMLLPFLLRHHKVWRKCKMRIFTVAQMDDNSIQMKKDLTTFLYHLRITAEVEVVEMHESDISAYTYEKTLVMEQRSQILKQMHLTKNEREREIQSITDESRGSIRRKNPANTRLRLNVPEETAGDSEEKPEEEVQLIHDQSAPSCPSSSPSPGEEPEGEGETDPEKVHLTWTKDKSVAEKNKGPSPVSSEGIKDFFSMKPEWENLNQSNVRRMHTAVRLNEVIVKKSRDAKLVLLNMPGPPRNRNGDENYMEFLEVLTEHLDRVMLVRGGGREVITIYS

As to `S=c1[nH]nc(Nc2ccccc2)s1`, in experiment [1], the normalised thallium flux (F/F0 slope) is 0.00869. The normalized thallium flux is 0.00545 in experiment [2] and 0.026 (active) in experiment [3]. Further, the thallium flux rate (normalised fluorescence) in experiment [4] was 0.00742. Also, the raw Tl+ flux slope (below DMSO = inhibition, above = activation) in experiment [5] was 0.0108 (active). In experiment [6], the thallium flux slope was 0.00974.
As for `Cc1ccc(C2CC(=O)NC(SCC(=O)OCc3ccccc3)=C2C#N)o1` (stereo not given), the normalised thallium flux (F/F0 slope) in experiment [1] was 0.0147. Besides, the normalized thallium flux was 0.00407 in experiment [2] and 0.0273 in experiment [3]. The thallium flux rate (normalised fluorescence) in experiment [4] is 0.00691. Moreover, the raw Tl+ flux slope (below DMSO = inhibition, above = activation) in experiment [5] is 0.0133 (active). The thallium flux slope in experiment [6] is 0.00974.
With `O=C1/C(=C\c2ccsc2)NC(=S)N1c1ccccc1`, the normalised thallium flux (F/F0 slope) in experiment [1] is 0.024 (active). For the same compound, the normalized thallium flux in experiment [2] is 0.0414 (active); in experiment [3], 0.039 (active). Moreover, the thallium flux rate (normalised fluorescence) in experiment [4] is 0.0238 (active). In addition, in experiment [5], the raw Tl+ flux slope (below DMSO = inhibition, above = activation) was 0.0341 (active). Further, in experiment [6], the thallium flux slope is 0.024 (active).
Consider `O=S(=O)(c1ccc(F)cc1)N1CCN(C(=S)NCc2ccco2)CC1`, for which the normalised thallium flux (F/F0 slope) in experiment [1] is 0.0076. In addition, the normalized thallium flux in experiment [2] was 0.0054; in experiment [3], 0.0354. Further, the thallium flux rate (normalised fluorescence) in experiment [4] is 0.00396. Also, in experiment [5], the raw Tl+ flux slope (below DMSO = inhibition, above = activation) was 0.0185. Moreover, in experiment [6], the thallium flux slope was 0.0111.
As to `S=c1ccc2ccccc2[nH]1`, the normalised thallium flux (F/F0 slope) in experiment [1] is 0.0228 (active). Also, the results for the normalized thallium flux in experiment [2] and in experiment [3] were 0.0237 (active) and 0.0335, respectively. Moreover, in experiment [4], the thallium flux rate (normalised fluorescence) is 0.0196 (active). Moreover, in experiment [5], the raw Tl+ flux slope (below DMSO = inhibition, above = activation) was 0.0247 (active). The thallium flux slope in experiment [6] was 0.0209 (active).
In the case of `COc1cccc(-c2nnc(NC(=O)c3ccc(S(=O)(=O)N(CC(C)C)CC(C)C)cc3)o2)c1`, the normalised thallium flux (F/F0 slope) in experiment [1] was 0.0109. In addition, the values for the normalized thallium flux in experiment [2] and in experiment [3] were 0.0246 (active) and 0.0331, respectively. Also, the thallium flux rate (normalised fluorescence) in experiment [4] is 0.0752 (active). In addition, in experiment [5], the raw Tl+ flux slope (below DMSO = inhibition, above = activation) is 0.0359 (active). Also, the thallium flux slope in experiment [6] was 0.0148 (active).
Turning to `NS(=O)(=O)c1ccc(NC(=S)NC(=O)c2cccnc2)cc1`, the normalised thallium flux (F/F0 slope) in experiment [1] is 0.00722. In addition, the normalized thallium flux in experiment [2] is 0.00594 (active); in experiment [3] it was 0.0316. Also, in experiment [4], the thallium flux rate (normalised fluorescence) is 0.00846. Besides, the raw Tl+ flux slope (below DMSO = inhibition, above = activation) in experiment [5] is 0.019. The thallium flux slope in experiment [6] was 0.0122.
For the compound `C=CCn1c(=S)[nH]c2scc(-c3ccco3)c2c1=O`, the normalised thallium flux (F/F0 slope) in experiment [1] is 0.0122 (active). Further, the normalized thallium flux in experiment [2] is 0.0771 (active); in experiment [3], 0.0916 (active). Further, the thallium flux rate (normalised fluorescence) in experiment [4] is 0.0914 (active). Besides, the raw Tl+ flux slope (below DMSO = inhibition, above = activation) in experiment [5] was 0.0814 (active). Besides, the thallium flux slope in experiment [6] was 0.0843 (active).
`COc1cccc(-c2nc(S(=O)(=O)c3ccccc3)c(N3CCOCC3)o2)c1`: the normalised thallium flux (F/F0 slope) in experiment [1] was 0.00627. Besides, the results for the normalized thallium flux in experiment [2] and in experiment [3] were 0.0046 and 0.0314, respectively. Also, the thallium flux rate (normalised fluorescence) in experiment [4] is 0.00767. In experiment [5], the raw Tl+ flux slope (below DMSO = inhibition, above = activation) is 0.0193. The thallium flux slope in experiment [6] was 0.0105.
As to `COc1ccc(CNC(=O)CCn2cccc2)cc1`, in experiment [1], the normalised thallium flux (F/F0 slope) was 0.0171. For the same compound, the normalized thallium flux in experiment [2] is 0.00443; in experiment [3], 0.0307. Moreover, the thallium flux rate (normalised fluorescence) in experiment [4] is 0.00777. In addition, in experiment [5], the raw Tl+ flux slope (below DMSO = inhibition, above = activation) is 0.0168. Moreover, in experiment [6], the thallium flux slope was 0.0101.
Consider `COc1ccc(Oc2c(Cl)cnn(-c3ccccc3)c2=O)cc1`, for which the normalised thallium flux (F/F0 slope) in experiment [1] was 0.00949. The normalized thallium flux was 0.0065 in experiment [2] and 0.0314 in experiment [3]. The thallium flux rate (normalised fluorescence) in experiment [4] is 0.00741. Also, in experiment [5], the raw Tl+ flux slope (below DMSO = inhibition, above = activation) was 0.0166 (active). Also, the thallium flux slope in experiment [6] is 0.00996.
`CCn1c(=S)[nH]c2sc3c(c2c1=O)CCCCC3`: the normalised thallium flux (F/F0 slope) in experiment [1] is 0.0279 (active). For the same compound, the normalized thallium flux was 0.092 (active) in experiment [2] and 0.0959 (active) in experiment [3]. Besides, the thallium flux rate (normalised fluorescence) in experiment [4] is 0.0964 (active). In addition, in experiment [5], the raw Tl+ flux slope (below DMSO = inhibition, above = activation) was 0.0856 (active). The thallium flux slope in experiment [6] was 0.1 (active).
Regarding `S=C(NN=C1CCN(Cc2ccccc2)CC1)NC1CCCCC1`, the normalised thallium flux (F/F0 slope) in experiment [1] was 0.0184. Further, the normalized thallium flux in experiment [2] is 0.00465; in experiment [3] it was 0.0249 (active). For the same compound, the thallium flux rate (normalised fluorescence) in experiment [4] is 0.00811. Moreover, in experiment [5], the raw Tl+ flux slope (below DMSO = inhibition, above = activation) was 0.0155 (active). For the same compound, the thallium flux slope in experiment [6] is 0.0111.
On to `COc1cccc(CNC(=O)Cc2csc(Nc3nc(=S)[nH]c4ccccc34)n2)c1`, for which the normalised thallium flux (F/F0 slope) in experiment [1] is 0.0104. The normalized thallium flux in experiment [2] is 0.0662 (active); in experiment [3], 0.0329. In addition, the thallium flux rate (normalised fluorescence) in experiment [4] is 0.0306 (active). Also, the raw Tl+ flux slope (below DMSO = inhibition, above = activation) in experiment [5] was 0.0519 (active). Besides, in experiment [6], the thallium flux slope was 0.0141 (active).
On to `Oc1ccccc1/C=N/n1c(-c2cccs2)n[nH]c1=S`, for which the normalised thallium flux (F/F0 slope) in experiment [1] is 0.02 (active). Also, the normalized thallium flux in experiment [2] was 0.0602 (active); in experiment [3], 0.0326. Moreover, the thallium flux rate (normalised fluorescence) in experiment [4] is 0.0173 (active). Further, the raw Tl+ flux slope (below DMSO = inhibition, above = activation) in experiment [5] was 0.0288 (active). In experiment [6], the thallium flux slope was 0.0224 (active).
`Cc1cc(C)nc(SC(C)C(=O)N/N=C/c2cccs2)n1` (stereo not given): in experiment [1], the normalised thallium flux (F/F0 slope) is 0.00759. For the same compound, the normalized thallium flux in experiment [2] was 0.00586; in experiment [3] it was 0.0302. The thallium flux rate (normalised fluorescence) in experiment [4] is 0.00741. Also, the raw Tl+ flux slope (below DMSO = inhibition, above = activation) in experiment [5] is 0.0216. For the same compound, the thallium flux slope in experiment [6] was 0.00957.
For the compound `O=C(COC(=O)c1ccc(Oc2ccccc2)cc1)Nc1nnc(-c2ccccc2)o1`, the normalised thallium flux (F/F0 slope) in experiment [1] is 0.00704. For the same compound, the normalized thallium flux in experiment [2] was 0.0517 (active); in experiment [3] it was 0.0474 (active). The thallium flux rate (normalised fluorescence) in experiment [4] was 0.0357 (active). For the same compound, the raw Tl+ flux slope (below DMSO = inhibition, above = activation) in experiment [5] was 0.0424 (active). Besides, in experiment [6], the thallium flux slope was 0.0346 (active).
As to `CC(=O)NNc1cc(=O)c2c(=O)n(C)c(=O)n(C)c2[nH]1`, the normalised thallium flux (F/F0 slope) in experiment [1] was 0.0167. In addition, the normalized thallium flux is 0.00524 in experiment [2] and 0.0281 in experiment [3]. The thallium flux rate (normalised fluorescence) in experiment [4] was 0.00797. Besides, the raw Tl+ flux slope (below DMSO = inhibition, above = activation) in experiment [5] was 0.0159. Besides, the thallium flux slope in experiment [6] is 0.0112.
For the compound `Cc1nn(-c2ccccc2)c2sc(C(=O)N(Cc3ccco3)C(C)C(=O)NC(C)(C)C)cc12` (stereo not given), the normalised thallium flux (F/F0 slope) in experiment [1] is 0.00786. Besides, the normalized thallium flux in experiment [2] is 0.00436; in experiment [3], 0.0324. Further, in experiment [4], the thallium flux rate (normalised fluorescence) is 0.00693. Moreover, the raw Tl+ flux slope (below DMSO = inhibition, above = activation) in experiment [5] is 0.0198. In addition, the thallium flux slope in experiment [6] is 0.0103.
Regarding `O=C(CN(c1cccc(Cl)c1)S(=O)(=O)c1ccccc1)NN=C1CCCC1`, the normalised thallium flux (F/F0 slope) in experiment [1] was 0.0069. Besides, the normalized thallium flux in experiment [2] was 0.00505; in experiment [3], 0.0271. Further, in experiment [4], the thallium flux rate (normalised fluorescence) is 0.00791. Moreover, the raw Tl+ flux slope (below DMSO = inhibition, above = activation) in experiment [5] is 0.0178. In experiment [6], the thallium flux slope is 0.00991.
